Measured values as given in ChEMBL document CHEMBL3769341, “Discovery and Characterization of GSK2801, a Selective Chemical Probe for the Bromodomains BAZ2A and BAZ2B” (J Med Chem, 2016).
Activity calls are given as the source filed them. No cut-off for these calls is given here.

How the values were obtained:
[1] = molecular target: Protein polybromo-1 (Homo sapiens) (UniProt Q86U86); test: Binding affinity to biotinylated PB1 bromodomain-1 (unknown origin) expressed in Escherichia coli at 0.2 to 1 uM by Biolayer Interferometric analysis
Sequence of Protein polybromo-1 (Homo sapiens) (Q86U86 whole entry, the tested form may be a part): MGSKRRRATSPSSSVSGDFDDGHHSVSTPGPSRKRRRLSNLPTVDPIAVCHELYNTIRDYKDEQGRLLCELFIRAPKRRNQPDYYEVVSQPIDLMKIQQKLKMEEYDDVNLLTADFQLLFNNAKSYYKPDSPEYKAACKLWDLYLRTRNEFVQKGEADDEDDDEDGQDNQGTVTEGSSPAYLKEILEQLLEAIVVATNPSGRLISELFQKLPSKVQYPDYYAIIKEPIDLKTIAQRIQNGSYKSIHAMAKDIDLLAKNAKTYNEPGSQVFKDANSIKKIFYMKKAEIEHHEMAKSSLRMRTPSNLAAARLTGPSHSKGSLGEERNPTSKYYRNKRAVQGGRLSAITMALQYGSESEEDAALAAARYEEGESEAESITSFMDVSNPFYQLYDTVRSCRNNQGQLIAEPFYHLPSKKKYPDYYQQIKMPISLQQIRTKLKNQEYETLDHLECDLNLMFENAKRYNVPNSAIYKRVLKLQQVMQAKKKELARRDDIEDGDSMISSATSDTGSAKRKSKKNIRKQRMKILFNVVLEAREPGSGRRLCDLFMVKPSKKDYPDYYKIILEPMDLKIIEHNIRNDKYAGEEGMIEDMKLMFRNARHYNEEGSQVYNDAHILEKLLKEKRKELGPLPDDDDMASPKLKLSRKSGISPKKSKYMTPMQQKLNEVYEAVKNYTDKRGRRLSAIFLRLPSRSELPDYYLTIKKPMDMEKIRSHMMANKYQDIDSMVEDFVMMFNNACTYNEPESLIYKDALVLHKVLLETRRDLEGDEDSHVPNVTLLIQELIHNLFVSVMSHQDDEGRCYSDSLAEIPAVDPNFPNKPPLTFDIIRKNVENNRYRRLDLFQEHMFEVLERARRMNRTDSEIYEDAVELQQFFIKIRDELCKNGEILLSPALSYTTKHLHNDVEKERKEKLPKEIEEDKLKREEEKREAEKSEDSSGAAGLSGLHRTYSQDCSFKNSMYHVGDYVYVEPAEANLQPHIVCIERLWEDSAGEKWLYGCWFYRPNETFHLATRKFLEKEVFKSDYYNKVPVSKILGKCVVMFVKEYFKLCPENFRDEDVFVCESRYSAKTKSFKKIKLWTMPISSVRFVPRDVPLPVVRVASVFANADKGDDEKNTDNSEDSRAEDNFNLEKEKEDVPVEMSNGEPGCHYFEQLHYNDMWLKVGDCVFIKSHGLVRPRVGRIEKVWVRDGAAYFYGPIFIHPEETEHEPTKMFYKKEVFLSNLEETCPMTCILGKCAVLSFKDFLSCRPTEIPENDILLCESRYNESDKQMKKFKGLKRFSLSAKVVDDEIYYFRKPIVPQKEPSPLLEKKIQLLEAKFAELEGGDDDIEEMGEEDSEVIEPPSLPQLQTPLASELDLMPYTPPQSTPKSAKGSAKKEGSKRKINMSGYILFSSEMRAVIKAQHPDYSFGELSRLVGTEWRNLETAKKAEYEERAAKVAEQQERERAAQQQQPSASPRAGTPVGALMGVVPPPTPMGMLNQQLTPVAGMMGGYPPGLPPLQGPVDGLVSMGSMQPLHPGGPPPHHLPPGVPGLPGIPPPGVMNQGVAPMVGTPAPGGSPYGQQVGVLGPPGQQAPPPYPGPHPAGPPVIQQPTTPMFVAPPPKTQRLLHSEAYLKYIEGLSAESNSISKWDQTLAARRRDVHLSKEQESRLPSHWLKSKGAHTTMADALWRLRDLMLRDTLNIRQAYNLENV
Procedure, shortened: (§1)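 Bromodomains carrying a BirA biotin ligase targeting sequence, coexpressed with BirA in bacteria to give homogeneous in vivo biotin labelling, checked by mass spectrometry. Biotinylated proteins probed by biolayer interferometry with compound at two concentrations, 0.2 and 1.0 μM.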

[2] = molecular target: Nuclear body protein SP140 (Homo sapiens) (UniProt Q13342); test: Binding affinity to biotinylated SP140 (unknown origin) expressed in Escherichia coli at 0.2 to 1 uM by Biolayer Interferometric analysis; procedure, shortened: as §1
[3] = molecular target: PH-interacting protein (Homo sapiens) (UniProt Q8WWQ0); test: Binding affinity to biotinylated PHIP (unknown origin) expressed in Escherichia coli at 0.2 to 1 uM by Biolayer Interferometric analysis; procedure, shortened: as §1
[4] = molecular target: CREB-binding protein (Homo sapiens) (UniProt Q92793); test: Binding affinity to biotinylated CREBBP (unknown origin) expressed in Escherichia coli at 0.2 to 1 uM by Biolayer Interferometric analysis; procedure, shortened: as §1
[5] = molecular target: Histone acetyltransferase p300 (Homo sapiens) (UniProt Q09472); test: Binding affinity to biotinylated EP300 (unknown origin) expressed in Escherichia coli at 0.2 to 1 uM by Biolayer Interferometric analysis; procedure, shortened: as §1
[6] = molecular target: Transcription initiation factor TFIID subunit 1-like (Homo sapiens) (UniProt Q8IZX4); test: Binding affinity to biotinylated TAF1L bromodomain-1 (unknown origin) expressed in Escherichia coli at 0.2 to 1 uM by Biolayer Interferometric analysis; procedure, shortened: as §1
Sequence of Transcription initiation factor TFIID subunit 1-like (Homo sapiens) (Q8IZX4 whole entry): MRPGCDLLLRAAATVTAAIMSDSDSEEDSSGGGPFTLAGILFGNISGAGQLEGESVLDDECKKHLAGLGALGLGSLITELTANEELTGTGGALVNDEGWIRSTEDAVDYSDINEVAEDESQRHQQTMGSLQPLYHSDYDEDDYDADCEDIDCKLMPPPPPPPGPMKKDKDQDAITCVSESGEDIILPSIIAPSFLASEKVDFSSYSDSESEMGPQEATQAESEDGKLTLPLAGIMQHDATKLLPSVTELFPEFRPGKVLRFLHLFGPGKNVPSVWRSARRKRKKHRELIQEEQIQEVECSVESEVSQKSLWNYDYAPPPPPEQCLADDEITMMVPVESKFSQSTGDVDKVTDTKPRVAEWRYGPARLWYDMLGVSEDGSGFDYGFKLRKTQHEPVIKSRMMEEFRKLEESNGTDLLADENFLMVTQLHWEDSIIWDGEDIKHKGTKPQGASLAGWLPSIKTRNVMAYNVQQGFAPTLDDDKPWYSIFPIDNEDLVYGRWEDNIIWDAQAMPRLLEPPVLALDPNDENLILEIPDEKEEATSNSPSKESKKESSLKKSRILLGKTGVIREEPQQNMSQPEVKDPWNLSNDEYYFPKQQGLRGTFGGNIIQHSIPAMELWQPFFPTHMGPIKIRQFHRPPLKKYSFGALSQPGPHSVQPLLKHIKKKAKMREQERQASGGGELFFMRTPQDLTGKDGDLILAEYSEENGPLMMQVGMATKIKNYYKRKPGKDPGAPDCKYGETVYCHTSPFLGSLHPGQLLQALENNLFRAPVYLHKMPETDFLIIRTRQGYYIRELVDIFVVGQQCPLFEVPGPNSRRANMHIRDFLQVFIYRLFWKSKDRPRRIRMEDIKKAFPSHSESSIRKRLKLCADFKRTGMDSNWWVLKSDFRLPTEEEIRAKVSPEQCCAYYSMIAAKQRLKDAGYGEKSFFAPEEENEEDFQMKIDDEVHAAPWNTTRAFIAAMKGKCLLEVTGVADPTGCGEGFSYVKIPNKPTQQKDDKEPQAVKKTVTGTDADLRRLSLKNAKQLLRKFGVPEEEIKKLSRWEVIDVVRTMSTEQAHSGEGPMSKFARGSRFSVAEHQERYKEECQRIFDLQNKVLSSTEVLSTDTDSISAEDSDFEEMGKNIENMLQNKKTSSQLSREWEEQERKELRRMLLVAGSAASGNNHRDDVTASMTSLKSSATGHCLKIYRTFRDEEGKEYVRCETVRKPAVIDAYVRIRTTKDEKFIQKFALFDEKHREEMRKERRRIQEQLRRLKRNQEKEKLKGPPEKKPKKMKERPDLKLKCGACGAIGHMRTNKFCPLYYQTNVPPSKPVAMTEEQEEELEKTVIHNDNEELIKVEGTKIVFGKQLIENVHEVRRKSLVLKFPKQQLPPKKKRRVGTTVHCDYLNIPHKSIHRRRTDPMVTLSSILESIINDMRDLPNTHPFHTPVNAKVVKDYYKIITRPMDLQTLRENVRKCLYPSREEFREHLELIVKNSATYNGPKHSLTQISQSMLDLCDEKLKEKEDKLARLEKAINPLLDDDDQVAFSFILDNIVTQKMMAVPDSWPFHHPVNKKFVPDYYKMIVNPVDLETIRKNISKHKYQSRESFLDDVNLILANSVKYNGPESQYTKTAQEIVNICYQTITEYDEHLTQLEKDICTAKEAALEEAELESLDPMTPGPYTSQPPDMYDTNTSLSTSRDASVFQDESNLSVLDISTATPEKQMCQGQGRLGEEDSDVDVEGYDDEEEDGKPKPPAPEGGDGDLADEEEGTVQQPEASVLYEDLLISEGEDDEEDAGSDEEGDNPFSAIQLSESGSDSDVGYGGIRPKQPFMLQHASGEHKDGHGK

[7] = molecular target: Bromodomain-containing protein 4 (Homo sapiens) (UniProt O60885); test: Binding affinity to biotinylated BRD4 bromodomain-1 (unknown origin) expressed in Escherichia coli at 0.2 to 1 uM by Biolayer Interferometric analysis; procedure, shortened: as §1
[8] = molecular target: Bromodomain-containing protein 1 (Homo sapiens) (UniProt O95696); test: Binding affinity to biotinylated BRD1 (unknown origin) expressed in Escherichia coli at 0.2 to 1 uM by Biolayer Interferometric analysis; procedure, shortened: as §1
[9] = molecular target: Bromodomain-containing protein 3 (Homo sapiens) (UniProt Q15059); test: Binding affinity to biotinylated BRD3 bromodomain-2 (unknown origin) expressed in Escherichia coli at 0.2 to 1 uM by Biolayer Interferometric analysis; procedure, shortened: as §1
Sequence of Bromodomain-containing protein 3 (Homo sapiens) (Q15059 2-726 limits assumed): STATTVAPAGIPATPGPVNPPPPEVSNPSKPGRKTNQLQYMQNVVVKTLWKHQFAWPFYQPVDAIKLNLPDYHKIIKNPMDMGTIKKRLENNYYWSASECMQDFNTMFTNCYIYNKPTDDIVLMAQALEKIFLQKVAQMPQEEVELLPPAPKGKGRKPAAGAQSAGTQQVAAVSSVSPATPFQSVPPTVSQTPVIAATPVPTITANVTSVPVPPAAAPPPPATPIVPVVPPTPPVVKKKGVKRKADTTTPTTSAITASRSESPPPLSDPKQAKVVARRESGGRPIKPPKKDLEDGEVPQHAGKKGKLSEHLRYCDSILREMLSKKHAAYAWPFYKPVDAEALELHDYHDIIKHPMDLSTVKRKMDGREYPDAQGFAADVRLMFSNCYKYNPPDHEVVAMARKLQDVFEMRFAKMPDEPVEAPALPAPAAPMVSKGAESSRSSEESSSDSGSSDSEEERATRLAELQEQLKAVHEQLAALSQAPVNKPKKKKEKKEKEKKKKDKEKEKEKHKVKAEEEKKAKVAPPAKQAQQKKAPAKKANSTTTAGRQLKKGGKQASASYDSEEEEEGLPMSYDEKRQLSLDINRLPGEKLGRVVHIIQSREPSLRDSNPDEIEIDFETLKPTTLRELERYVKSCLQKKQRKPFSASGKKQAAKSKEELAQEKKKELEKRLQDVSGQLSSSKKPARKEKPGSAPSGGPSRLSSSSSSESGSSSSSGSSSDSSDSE

[10] = molecular target: Bromodomain and WD repeat-containing protein 1 (Homo sapiens) (UniProt Q9NSI6); test: Binding affinity to biotinylated WDR9 (unknown origin) expressed in Escherichia coli at 0.2 to 1 uM by Biolayer Interferometric analysis; procedure, shortened: as §1
[11] = molecular target: Transcription initiation factor TFIID subunit 1 (Homo sapiens) (UniProt P21675); test: Binding affinity to biotinylated TAF1 bromodomain-2 (unknown origin) expressed in Escherichia coli at 0.2 to 1 uM by Biolayer Interferometric analysis; procedure, shortened: as §1
[12] = molecular target: Protein polybromo-1 (Homo sapiens) (UniProt Q86U86); test: Binding affinity to biotinylated PB1 bromodomain-5 (unknown origin) expressed in Escherichia coli at 0.2 to 1 uM by Biolayer Interferometric analysis; procedure, shortened: as §1
[13] = molecular target: Bromodomain adjacent to zinc finger domain protein 2B (Homo sapiens) (UniProt Q9UIF8); test: Binding affinity to biotinylated C-terminal Avi/His-TEV-tagged BAZ2B (unknown origin) expressed in Escherichia coli at 0.2 to 1 uM by Biolayer Interferometric analysis; procedure, shortened: as §1
Peregrin (Homo sapiens) = Peregrin (Homo sapiens) (UniProt P55201); test: Binding affinity to biotinylated BRPF1 bromodomain-1 (unknown origin) expressed in Escherichia coli at 0.2 to 1 uM by Biolayer Interferometric analysis; procedure, shortened: as §1
[14] = molecular target: Transcription initiation factor TFIID subunit 1-like (Homo sapiens) (UniProt Q8IZX4); test: Binding affinity to biotinylated TAF1L bromodomain-2 (unknown origin) expressed in Escherichia coli at 0.2 to 1 uM by Biolayer Interferometric analysis; procedure, shortened: as §1
[15] = molecular target: Protein polybromo-1 (Homo sapiens) (UniProt Q86U86); test: Binding affinity to biotinylated PB1 bromodomain-2 (unknown origin) expressed in Escherichia coli at 0.2 to 1 uM by Biolayer Interferometric analysis; procedure, shortened: as §1
[16] = molecular target: SWI/SNF-related matrix-associated actin-dependent regulator of chromatin subfamily A member 4 (Homo sapiens) (UniProt P51532); test: Binding affinity to biotinylated SMARCA4 (unknown origin) expressed in Escherichia coli at 0.2 to 1 uM by Biolayer Interferometric analysis; procedure, shortened: as §1
[17] = molecular target: Nucleosome-remodeling factor subunit BPTF (Homo sapiens) (UniProt Q12830); test: Binding affinity to biotinylated FALZ (unknown origin) expressed in Escherichia coli at 0.2 to 1 uM by Biolayer Interferometric analysis; procedure, shortened: as §1
[18] = molecular target: Bromodomain testis-specific protein (Homo sapiens) (UniProt Q58F21); test: Binding affinity to biotinylated BRDT bromodomain-2 (unknown origin) expressed in Escherichia coli at 0.2 to 1 uM by Biolayer Interferometric analysis; procedure, shortened: as §1
[19] = molecular target: Tyrosine-protein kinase BAZ1B (Homo sapiens) (UniProt Q9UIG0); test: Binding affinity to biotinylated BAZ1B (unknown origin) expressed in Escherichia coli at 0.2 to 1 uM by Biolayer Interferometric analysis; procedure, shortened: as §1
[20] = molecular target: Protein polybromo-1 (Homo sapiens) (UniProt Q86U86); test: Binding affinity to biotinylated PB1 bromodomain-6 (unknown origin) expressed in Escherichia coli at 0.2 to 1 uM by Biolayer Interferometric analysis; procedure, shortened: as §1
[21] = molecular target: Histone acetyltransferase KAT2A (Homo sapiens) (UniProt Q92830); test: Binding affinity to biotinylated GCN5L2 (unknown origin) expressed in Escherichia coli at 0.2 to 1 uM by Biolayer Interferometric analysis; procedure, shortened: as §1
[22] = molecular target: Histone acetyltransferase KAT2B (Homo sapiens) (UniProt Q92831); test: Binding affinity to biotinylated PCAF (unknown origin) expressed in Escherichia coli at 0.2 to 1 uM by Biolayer Interferometric analysis; procedure, shortened: as §1
[23] = molecular target: SWI/SNF-related matrix-associated actin-dependent regulator of chromatin subfamily A member 2 (Homo sapiens) (UniProt P51531); test: Binding affinity to biotinylated SMARCA2 (unknown origin) expressed in Escherichia coli at 0.2 to 1 uM by Biolayer Interferometric analysis; procedure, shortened: as §1
[24] = molecular target: Transcription intermediary factor 1-beta (Homo sapiens) (UniProt Q13263); test: Binding affinity to biotinylated TRIM28 (unknown origin) expressed in Escherichia coli at 0.2 to 1 uM by Biolayer Interferometric analysis; procedure, shortened: as §1
[25] = molecular target: Bromodomain-containing protein 2 (Homo sapiens) (UniProt P25440); test: Binding affinity to biotinylated BRD2 bromodomain-2 (unknown origin) expressed in Escherichia coli at 0.2 to 1 uM by Biolayer Interferometric analysis; procedure, shortened: as §1
Sequence of Bromodomain-containing protein 2 (Homo sapiens) (P25440 whole entry, looked up): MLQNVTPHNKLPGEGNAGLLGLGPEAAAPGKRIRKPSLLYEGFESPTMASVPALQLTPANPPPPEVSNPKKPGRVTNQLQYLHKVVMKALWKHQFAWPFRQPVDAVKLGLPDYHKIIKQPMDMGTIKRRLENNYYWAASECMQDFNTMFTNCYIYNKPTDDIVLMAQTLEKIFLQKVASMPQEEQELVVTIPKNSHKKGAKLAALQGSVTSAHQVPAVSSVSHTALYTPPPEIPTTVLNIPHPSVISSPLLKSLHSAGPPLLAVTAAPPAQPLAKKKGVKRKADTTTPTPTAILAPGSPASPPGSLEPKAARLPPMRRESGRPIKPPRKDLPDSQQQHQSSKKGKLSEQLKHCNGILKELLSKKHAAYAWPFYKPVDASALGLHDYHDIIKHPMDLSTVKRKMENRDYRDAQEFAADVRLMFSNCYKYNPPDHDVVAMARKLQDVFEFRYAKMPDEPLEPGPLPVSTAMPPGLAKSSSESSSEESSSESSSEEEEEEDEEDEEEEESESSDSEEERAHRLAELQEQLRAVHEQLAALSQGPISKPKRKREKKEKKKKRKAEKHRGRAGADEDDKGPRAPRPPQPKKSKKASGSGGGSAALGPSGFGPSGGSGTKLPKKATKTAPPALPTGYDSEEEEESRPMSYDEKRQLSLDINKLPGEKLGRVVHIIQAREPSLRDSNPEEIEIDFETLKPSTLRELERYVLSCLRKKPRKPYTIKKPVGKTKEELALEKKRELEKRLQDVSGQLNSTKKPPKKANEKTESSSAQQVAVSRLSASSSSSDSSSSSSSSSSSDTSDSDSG

[26] = molecular target: Bromodomain-containing protein 3 (Homo sapiens) (UniProt Q15059); test: Binding affinity to biotinylated BRD3 bromodomain-1 (unknown origin) expressed in Escherichia coli at 0.2 to 1 uM by Biolayer Interferometric analysis; procedure, shortened: as §1
[27] = molecular target: Chromatin remodeling regulator CECR2 (Homo sapiens) (UniProt Q9BXF3); test: Binding affinity to biotinylated CECR2 (unknown origin) expressed in Escherichia coli at 0.2 to 1 uM by Biolayer Interferometric analysis; procedure, shortened: as §1
[28] = molecular target: Bromodomain-containing protein 4 (Homo sapiens) (UniProt O60885); test: Binding affinity to biotinylated BRD4 bromodomain-2 (unknown origin) expressed in Escherichia coli at 0.2 to 1 uM by Biolayer Interferometric analysis; procedure, shortened: as §1
[29] = molecular target: Transcription initiation factor TFIID subunit 1 (Homo sapiens) (UniProt P21675); test: Binding affinity to biotinylated TAF1 bromodomain-1 (unknown origin) expressed in Escherichia coli at 0.2 to 1 uM by Biolayer Interferometric analysis; procedure, shortened: as §1
[30] = molecular target: Bromodomain testis-specific protein (Homo sapiens) (UniProt Q58F21); test: Binding affinity to biotinylated BRDT bromodomain-1 (unknown origin) expressed in Escherichia coli at 0.2 to 1 uM by Biolayer Interferometric analysis; procedure, shortened: as §1
[31] = molecular target: Bromodomain-containing protein 7 (Homo sapiens) (UniProt Q9NPI1); test: Binding affinity to biotinylated BRD7 (unknown origin) expressed in Escherichia coli at 0.2 to 1 uM by Biolayer Interferometric analysis; procedure, shortened: as §1
[32] = molecular target: Protein polybromo-1 (Homo sapiens) (UniProt Q86U86); test: Binding affinity to biotinylated PB1 bromodomain-4 (unknown origin) expressed in Escherichia coli at 0.2 to 1 uM by Biolayer Interferometric analysis; procedure, shortened: as §1
[33] = molecular target: Bromodomain and WD repeat-containing protein 3 (Homo sapiens) (UniProt Q6RI45); test: Binding affinity to biotinylated BRWD3 bromodomain-2 (unknown origin) expressed in Escherichia coli at 0.2 to 1 uM by Biolayer Interferometric analysis; procedure, shortened: as §1
[34] = molecular target: ATPase family AAA domain-containing protein 2 (Homo sapiens) (UniProt Q6PL18); test: Binding affinity to biotinylated ATAD2 (unknown origin) expressed in Escherichia coli at 0.2 to 1 uM by Biolayer Interferometric analysis; procedure, shortened: as §1
[35] = molecular target: Histone-lysine N-methyltransferase ASH1L (Homo sapiens) (UniProt Q9NR48); test: Binding affinity to biotinylated ASH1L bromodomain (unknown origin) expressed in Escherichia coli at 0.2 to 1 uM by Biolayer Interferometric analysis; procedure, shortened: as §1
[36] = molecular target: Bromodomain-containing protein 2 (Homo sapiens) (UniProt P25440); test: Binding affinity to biotinylated BRD2 bromodomain-1 (unknown origin) expressed in Escherichia coli at 0.2 to 1 uM by Biolayer Interferometric analysis; procedure, shortened: as §1
[37] = molecular target: Transcription intermediary factor 1-alpha (Homo sapiens) (UniProt O15164); test: Binding affinity to biotinylated TIF1 bromodomain-1 (unknown origin) expressed in Escherichia coli at 0.2 to 1 uM by Biolayer Interferometric analysis; procedure, shortened: as §1
[38] = molecular target: ATPase family AAA domain-containing protein 2B (Homo sapiens) (UniProt Q9ULI0); test: Binding affinity to biotinylated KIAA1240 (unknown origin) expressed in Escherichia coli at 0.2 to 1 uM by Biolayer Interferometric analysis; procedure, shortened: as §1
[39] = molecular target: Bromodomain-containing protein 9 (Homo sapiens) (UniProt Q9H8M2); test: Binding affinity to biotinylated C-terminal Avi/His-TEV-fused BRD9 (unknown origin) expressed in Escherichia coli by isothermal titration calorimetric analysis

| Structure (SMILES) | Activity [1] | Activity [2] | Activity [3] | Activity [4] | Activity [5] | Activity [6] | Activity [7] | Activity [8] | Activity [9] | Activity [10] | Activity [11] | Activity [12] | Activity (Peregrin (Homo sapiens)) | Activity [15] | Activity [16] | Activity [17] | Activity [18] | Activity [19] | Activity [20] | Activity [21] | other results |
| --- | --- | --- | --- | --- | --- | --- | --- | --- | --- | --- | --- | --- | --- | --- | --- | --- | --- | --- | --- | --- | --- |
| CCCOc1ccn2c(C(C)=O)cc(-c3cccc(OC)c3)c2c1 | inactive | inactive | inactive | inactive | inactive | inactive | inactive | inactive | inactive | inactive | inactive | inactive | inactive | inactive | inactive | inactive | inactive | inactive | inactive | inactive | Activity [13]: inactive; Activity [14]: inactive; Activity [22]: inactive; Activity [23]: inactive; Activity [24]: inactive; Activity [25]: inactive; Activity [26]: inactive; Activity [27]: inactive; Activity [28]: inactive; Activity [29]: inactive; Activity [30]: inactive; Activity [31]: inactive; Activity [32]: inactive; Activity [33]: inactive; Activity [34]: inactive; Activity [35]: inactive; Activity [36]: inactive; Activity [37]: inactive; Activity [38]: inactive |
| CCCOc1ccn2c(C(C)=O)cc(-c3ccccc3S(C)(=O)=O)c2c1 | inactive | inactive | inactive | inactive | inactive | inactive | inactive | inactive | inactive | inactive | inactive | inactive | inactive | inactive | inactive | inactive | inactive | inactive | inactive | inactive | Kb [39]: 0.826 ×10⁶ /M; Activity [22]: inactive; Activity [23]: inactive; Activity [24]: inactive; Activity [25]: inactive; Activity [26]: inactive; Activity [27]: inactive; Activity [28]: inactive; Activity [29]: inactive; Activity [30]: inactive; Activity [31]: inactive; Activity [32]: inactive; Activity [33]: inactive; Activity [34]: inactive; Activity [35]: inactive; Activity [36]: inactive; Activity [37]: inactive; Activity [38]: inactive |
